Source: PMC6818095 (Journal of medicinal chemistry, 2014)

Experiments:
[1] = biological target: T1, σ2 receptor (Rattus norvegicus, UniProt Q5U3Y7); type: binding; conditions: for increase of selectivity for σ2 compared to 26 / increase of σ2 binding affinity compared to 26: relative to nonsubstituted 1H-[1,2,3]triazole carboxamide analogue 26; for lower binding affinity for σ2 receptor than corresponding methoxy-substituted congeners: 39e and 39f versus 39b and 39c
T1 sequence (Q5U3Y7 1-176): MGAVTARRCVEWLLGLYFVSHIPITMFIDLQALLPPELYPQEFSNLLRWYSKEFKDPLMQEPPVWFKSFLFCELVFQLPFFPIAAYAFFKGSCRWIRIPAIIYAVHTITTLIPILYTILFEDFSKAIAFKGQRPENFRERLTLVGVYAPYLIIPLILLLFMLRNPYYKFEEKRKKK

[2] = system: EMT-6 murine breast cancer cells; assay: functional assay: cell viability; type: cell-based; conditions: for cytotoxicity (in words): EMT-6 cells, cell viability assay
How it was run: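 EMT-6 murine breast cancer cells grown in DMEM with 10% FBS and penicillin/streptomycin at 37 °C, 5% CO2; seeded 5 × 10^3 cells/well 24 h before dosing. Test compound in DMSO serially diluted in medium (final DMSO ≤1.0%), 24 or 48 h exposure. MTS reagent 1–2 h at 37 °C, A490. Viability relative to untreated cells; EC50 from dose–response curves; triplicate, mean ± SEM of three experiments.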

Row | Structure (SMILES) | increase of selectivity for σ2 compared to 26 [1] | increase of σ2 binding affinity compared to 26 [1] | other results
1 | COc1cc2c(cc1OC)CN(CCCCNC(=O)c1cn(-c3ccccc3OC)nn1)CC2 [24d, N-(4-(6,7-Dimethoxy-3,4-dihydro-1H-isoquinolin-2-yl)butyl)-1-(2-methoxyphenyl)-1H-1,2,3-triazole-4-carboxamide] | 817 fold | 682 fold | 
2 | COc1cccc(-n2cc(C(=O)NCCCCN3CCc4cc(OC)c(OC)cc4C3)nn2)c1 [24e, N-(4-(6,7-Dimethoxy-3,4-dihydro-1H-isoquinolin-2-yl)butyl)-1-(3-methoxyphenyl)-1H-1,2,3-triazole-4-carboxamide] | 629 fold | 341 fold | 
3 | COc1ccc(-n2cc(C(=O)NCCCCN3CCc4cc(OC)c(OC)cc4C3)nn2)cc1 [24f, N-(4-(6,7-Dimethoxy-3,4-dihydro-1H-isoquinolin-2-yl)butyl)-1-(4-methoxyphenyl)-1H-1,2,3-triazole-4-carboxamide] |  | 186 fold | cytotoxicity (in words) [2]: did not induce cytotoxicity; agonist/antagonist classification at the σ2 receptor ([2]; based on cytotoxicity in EMT-6 cells relative to siramesine): antagonist
4 | COc1ccccc1Cn1cc(C(=O)NCCCCN2CCc3cc(OC)c(OC)cc3C2)nn1 [39a, N-(4-(6,7-Dimethoxy-3,4-dihydro-1H-isoquinolin-2-yl)butyl)-1-(2-methoxybenzyl)-1H-1,2,3-triazole-4-carboxamide] | 198 fold | 105 fold | 
5 | COc1cccc(Cn2cc(C(=O)NCCCCN3CCc4cc(OC)c(OC)cc4C3)nn2)c1 [39b, N-(4-(6,7-Dimethoxy-3,4-dihydro-1H-isoquinolin-2-yl)butyl)-1-(3-methoxybenzyl)-1H-1,2,3-triazole-4-carboxamide] | 110 fold | 96 fold | 
6 | COc1ccc(Cn2cc(C(=O)NCCCCN3CCc4cc(OC)c(OC)cc4C3)nn2)cc1 [39c, N-(4-(6,7-Dimethoxy-3,4-dihydro-1H-isoquinolin-2-yl)butyl)-1-(4-methoxybenzyl)-1H-1,2,3-triazole-4-carboxamide] | 63 fold | 205 fold | 
7 | COc1cc2c(cc1OC)CN(CCCCNC(=O)c1cn(Cc3ccccc3)nn1)CC2 [39d, 1-Benzyl-N-(4-(6,7-dimethoxy-3,4-dihydro-1H-isoquinolin-2-yl)-butyl)-1H-1,2,3-triazole-4-carboxamide] | 34 fold | 82 fold | 
8 | COc1cc2c(cc1OC)CN(CCCCNC(=O)c1cn(Cc3cccc(O)c3)nn1)CC2 [39e, N-(4-(6,7-Dimethoxy-3,4-dihydro-1H-isoquinolin-2-yl)butyl)-1-(3-hydroxybenzyl)-1H-1,2,3-triazole-4-carboxamide] |  |  | lower binding affinity for σ2 receptor than corresponding methoxy-substituted congeners [1]: 2 fold
9 | COc1cc2c(cc1OC)CN(CCCCNC(=O)c1cn(Cc3ccc(O)cc3)nn1)CC2 [39f, N-(4-(6,7-Dimethoxy-3,4-dihydro-1H-isoquinolin-2-yl)butyl)-1-(4-hydroxybenzyl)-1H-1,2,3-triazole-4-carboxamide] |  |  | lower binding affinity for σ2 receptor than corresponding methoxy-substituted congeners [1]: 2 fold
10 | COc1cccc(Cn2cc(C(=O)NCCN3CCc4cc(OC)c(OC)cc4C3)nn2)c1 [40e, N-(2-(6,7-Dimethoxy-3,4-dihydro-1H-isoquinolin-2-yl)ethyl)-1-(3-methoxybenthyl)-1H-1,2,3-triazole-4-carboxamide] |  |  | σ2 binding affinity lower than the 4-carbon spacer congeners ([1]; 2-carbon spacer 40a–40f versus 24d–24f and 39a–39c): 20 fold
11 | COc1cc2c(cc1OC)CN(CCCCNC(=O)c1cc(-n3cc(CN(C)C)nn3)ccc1OCCF)CC2 [compound 65, N-(4-(6,7-Dimethoxy-3,4-dihydroisoquinolin-2(1H)-yl)butyl)-5-(4-((dimethylamino)methyl)-1H-1,2,3-triazol-1-yl)-2-(2-fluoroethoxy)benzamide] |  |  | σ2 binding affinity lower than lead compound 8 ([1]; 65 versus lead compound 8): 14 fold; σ2 binding affinity lower than lead compound 9 ([1]; 65 versus lead compound 9): 89 fold
12 | Fc1ccc(-n2cc(CCCCN3CCC4(CC3)OCc3ccccc34)c3ccccc32)cc1 [siramesine, reference compound] |  |  | cytotoxicity (in words) [2]: potent cytotoxicity
